In ChEMBL document CHEMBL5236552, “Discovery of Soticlestat, a Potent and Selective Inhibitor for Cholesterol 24-Hydroxylase (CH24H)” (J Med Chem, 2021):

How the values were obtained:
CYP3A4 = CYP3A4 (Homo sapiens, UniProt P08684); assay: Inhibition of CYP3A4 (unknown origin) at 10 uM using testosterone as substrate incubated for 60 mins by LC-MS/MS analysis relative to control; type: ADME; details: probe testosterone
How it was run: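 CYP3A4-expressing microsomes in 50 mmol/L phosphate buffer (pH 7.4) with an NADPH-generating system (MgCl2, β-NADP+, glucose-6-phosphate, G6P dehydrogenase). Testosterone was the substrate and test compound was 10 µmol/L, with final solvent at 0.5%. Incubated 60 min, stopped with acetonitrile, and 6β-hydroxytestosterone read by LC/MS/MS. Run in triplicate; reported as % activity remaining versus an inhibitor-free control.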

[1] = molecular target: Cholesterol 24-hydroxylase (Homo sapiens, UniProt Q9Y6A2); assay: Inhibition of full length N-terminal his6-tagged human CH24H (28 to 494 residues) expressed in Escherichia coli DH5alpha using [14C] cholesterol as substrate preincubated for 15 mins followed by substrate addition and measured after 5 min in presence of beta-NADPH
Cholesterol 24-hydroxylase, sequence (Q9Y6A2 whole entry, the tested form may be a part): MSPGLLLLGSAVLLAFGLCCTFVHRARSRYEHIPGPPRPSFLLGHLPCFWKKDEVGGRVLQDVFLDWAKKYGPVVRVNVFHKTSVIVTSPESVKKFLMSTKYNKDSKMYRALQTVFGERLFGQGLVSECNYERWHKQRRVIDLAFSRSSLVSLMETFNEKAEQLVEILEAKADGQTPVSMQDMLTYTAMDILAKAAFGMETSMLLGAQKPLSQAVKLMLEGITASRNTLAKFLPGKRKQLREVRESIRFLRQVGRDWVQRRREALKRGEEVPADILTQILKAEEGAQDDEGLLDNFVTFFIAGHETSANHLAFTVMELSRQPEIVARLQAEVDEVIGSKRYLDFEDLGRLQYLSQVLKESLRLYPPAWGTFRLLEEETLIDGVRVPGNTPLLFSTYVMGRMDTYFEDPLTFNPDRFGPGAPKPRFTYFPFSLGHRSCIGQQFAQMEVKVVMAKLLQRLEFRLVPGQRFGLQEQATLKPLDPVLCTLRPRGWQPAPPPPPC

[2] = Metabolic stability in human liver microsome assessed as clearance at 1 uM incubated for 15 to 30 mins in presence of NADPH by LC-MS/MS analysis; type: ADME; details: liver microsomes, time 15-30 min, read-out: CLH
How it was run: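 Human liver microsomes (0.2 mg protein/mL) were mixed with compound (1 µM) in phosphate buffer (pH 7.4) and started with an NADPH-generating system. Incubated at 37 °C for 15 and 30 min, with zero-time samples as controls, then stopped with acetonitrile. Remaining compound in the supernatant was measured by LC/MS/MS.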

Cytochrome P450 2D6 = Cytochrome P450 2D6 (Homo sapiens, UniProt P10635); assay: Inhibition of CYP2D6 (unknown origin) using bufuralol as substrate incubated for 10 to 20 mins in presence of NADPH-generating system by LC-MS/MS analysis
Cytochrome P450 2D6, sequence (P10635 whole entry): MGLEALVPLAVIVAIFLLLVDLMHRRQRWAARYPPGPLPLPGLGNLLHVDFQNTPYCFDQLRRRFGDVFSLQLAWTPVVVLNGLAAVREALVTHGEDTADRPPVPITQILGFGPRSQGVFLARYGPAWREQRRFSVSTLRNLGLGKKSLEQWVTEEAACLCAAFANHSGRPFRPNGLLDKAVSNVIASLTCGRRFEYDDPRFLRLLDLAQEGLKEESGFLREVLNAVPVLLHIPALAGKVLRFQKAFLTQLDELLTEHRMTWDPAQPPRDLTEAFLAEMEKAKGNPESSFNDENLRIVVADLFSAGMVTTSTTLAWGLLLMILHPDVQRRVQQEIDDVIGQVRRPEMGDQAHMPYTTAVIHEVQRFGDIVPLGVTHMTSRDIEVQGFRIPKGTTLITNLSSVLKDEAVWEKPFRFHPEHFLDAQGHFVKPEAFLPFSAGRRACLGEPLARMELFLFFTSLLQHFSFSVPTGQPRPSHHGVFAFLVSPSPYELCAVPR

Cytochrome P450 2C8 = molecular target: T1, Cytochrome P450 2C8 (Homo sapiens, UniProt P10632); assay: Inhibition of CYP2C8 (unknown origin) using amodiaquine as substrate incubated for 10 to 20 mins in presence of NADPH-generating system by LC-MS/MS analysis; type: ADME
T1 sequence (P10632 whole entry): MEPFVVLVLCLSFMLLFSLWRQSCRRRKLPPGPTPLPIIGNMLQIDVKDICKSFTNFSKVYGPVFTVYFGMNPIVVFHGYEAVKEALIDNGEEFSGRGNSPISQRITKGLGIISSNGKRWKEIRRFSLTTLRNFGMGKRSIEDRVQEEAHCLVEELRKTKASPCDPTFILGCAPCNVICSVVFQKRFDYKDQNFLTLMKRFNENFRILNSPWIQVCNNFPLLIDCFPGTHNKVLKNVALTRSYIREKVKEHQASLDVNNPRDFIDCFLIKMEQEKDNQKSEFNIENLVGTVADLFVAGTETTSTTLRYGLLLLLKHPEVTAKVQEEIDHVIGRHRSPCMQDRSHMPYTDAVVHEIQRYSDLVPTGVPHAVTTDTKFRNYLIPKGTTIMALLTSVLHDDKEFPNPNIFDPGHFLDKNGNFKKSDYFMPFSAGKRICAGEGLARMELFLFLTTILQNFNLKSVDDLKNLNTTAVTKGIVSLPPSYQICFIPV
How it was run: (§1)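 Recombinant CYP-expressing microsomes (CYP1A2, 2C8, 2C9, 2C19, 2D6, 3A4) in 50 mM phosphate buffer pH 7.4 with NADPH-generating system. Substrates: phenacetin, amodiaquine, tolbutamide, (S)-mephenytoin, bufuralol, testosterone, respectively. Test compounds at 1–100 µM final, 0.5% final solvent. Incubated 10–20 min at 37 °C in duplicate, stopped with acetonitrile. Metabolite peaks read by LC/MS/MS; activity given as % remaining versus no-inhibitor control.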

Mus musculus [3] = assay: In vivo inhibition of […] CH24H in C57BL/6N mouse brain assessed as reduction in 24HC level at 3 mg/kg, po measured after 24 hrs relative to control; type: functional
How it was run: (§2)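 Female C57BL/6N mice, 7–8 weeks, 3 per group; single oral gavage in 0.5% aqueous methylcellulose (10 mL/kg) at 1, 3 or 10 mg/kg. Brains collected up to 24 h after dosing and homogenized in about 4-fold saline. 24HC extracted with acetonitrile/methanol/formic acid, quantified by UPLC on a C18 column at 40 °C, and expressed as % of control; mean + SD.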

Cytochrome P450 2C9 = Cytochrome P450 2C9 (Homo sapiens, UniProt P11712); assay: Inhibition of CYP2C9 (unknown origin) using tolbutamide as substrate incubated for 10 to 20 mins in presence of NADPH-generating system by LC-MS/MS analysis; type: ADME; how it was run: as §1
Cytochrome P450 2C9, sequence (P11712 whole entry): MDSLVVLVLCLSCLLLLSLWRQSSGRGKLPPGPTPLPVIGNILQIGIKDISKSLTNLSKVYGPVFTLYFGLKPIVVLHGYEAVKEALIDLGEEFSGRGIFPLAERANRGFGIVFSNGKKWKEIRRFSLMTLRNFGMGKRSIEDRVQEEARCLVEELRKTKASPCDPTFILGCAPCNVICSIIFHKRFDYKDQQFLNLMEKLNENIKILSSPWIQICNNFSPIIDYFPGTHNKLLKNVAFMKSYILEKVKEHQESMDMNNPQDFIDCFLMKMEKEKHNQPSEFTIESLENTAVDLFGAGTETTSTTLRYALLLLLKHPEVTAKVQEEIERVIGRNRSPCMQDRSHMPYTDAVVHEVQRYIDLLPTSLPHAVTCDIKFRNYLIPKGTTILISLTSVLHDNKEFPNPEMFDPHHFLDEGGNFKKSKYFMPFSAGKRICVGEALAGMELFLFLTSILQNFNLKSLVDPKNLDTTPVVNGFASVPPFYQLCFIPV

Mus musculus [4] = assay: In vivo inhibition of […] CH24H in po dosed C57BL/6N mouse brain assessed as reduction in 24HC level measured upto 24 hrs; type: functional, organism-based; details: dose 1-10 mg/kg; how it was run: as §2
[5] = Inhibition of aldosterone synthesis in human NCI-H295R cells at 10 uM by Enzyme immunoassay relative to control; type: functional
How it was run: (§3)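 H295R adrenocortical cells grown in DMEM/F12 with 2.5% Nu-serum and 1% ITS-plus, seeded at 5×10^4 per well for three nights, then primed two nights with 20 µM forskolin. Cells washed, then exposed overnight to compound in DMEM/F12 with 1% ITS-plus and 20 µM forskolin. Cortisol, testosterone, aldosterone and corticosterone in the supernatant measured by competitive EIA against a calibration curve; triplicate, mean ± SEM.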

Cytochrome P450 2C19 = Cytochrome P450 2C19 (Homo sapiens, UniProt P33261); assay: Inhibition of CYP2C19 (unknown origin) using (S)-mephenytoin as substrate incubated for 10 to 20 mins in presence of NADPH-generating system by LC-MS/MS analysis
Cytochrome P450 2C19, sequence (P33261 whole entry): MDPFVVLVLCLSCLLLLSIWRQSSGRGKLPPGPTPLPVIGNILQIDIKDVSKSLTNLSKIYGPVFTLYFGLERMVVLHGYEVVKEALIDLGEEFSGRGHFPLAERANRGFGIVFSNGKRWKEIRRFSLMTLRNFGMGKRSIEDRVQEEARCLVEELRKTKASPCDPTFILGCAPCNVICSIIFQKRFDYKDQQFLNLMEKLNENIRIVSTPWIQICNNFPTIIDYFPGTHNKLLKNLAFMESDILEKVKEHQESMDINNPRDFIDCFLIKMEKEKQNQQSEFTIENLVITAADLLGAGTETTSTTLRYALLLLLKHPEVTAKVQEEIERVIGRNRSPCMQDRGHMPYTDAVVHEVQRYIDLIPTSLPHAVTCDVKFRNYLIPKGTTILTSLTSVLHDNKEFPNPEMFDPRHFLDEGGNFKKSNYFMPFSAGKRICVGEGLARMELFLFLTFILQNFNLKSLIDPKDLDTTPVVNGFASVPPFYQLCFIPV

[6] = Inhibition of testosterone synthesis in human NCI-H295R cells at 10 uM by Enzyme immunoassay relative to control; type: functional; how it was run: as §3
[7] = Inhibition of corticosterone synthesis in human NCI-H295R cells at 10 uM by Enzyme immunoassay relative to control; type: functional; how it was run: as §3
Cytochrome P450 1A2 = molecular target: T2, Cytochrome P450 1A2 (Homo sapiens, UniProt P05177); assay: Inhibition of CYP1A2 (unknown origin) using phenacetin as substrate incubated for 10 to 20 mins in presence of NADPH-generating system by LC-MS/MS analysis; type: ADME; how it was run: as §1
T2 sequence (P05177 whole entry): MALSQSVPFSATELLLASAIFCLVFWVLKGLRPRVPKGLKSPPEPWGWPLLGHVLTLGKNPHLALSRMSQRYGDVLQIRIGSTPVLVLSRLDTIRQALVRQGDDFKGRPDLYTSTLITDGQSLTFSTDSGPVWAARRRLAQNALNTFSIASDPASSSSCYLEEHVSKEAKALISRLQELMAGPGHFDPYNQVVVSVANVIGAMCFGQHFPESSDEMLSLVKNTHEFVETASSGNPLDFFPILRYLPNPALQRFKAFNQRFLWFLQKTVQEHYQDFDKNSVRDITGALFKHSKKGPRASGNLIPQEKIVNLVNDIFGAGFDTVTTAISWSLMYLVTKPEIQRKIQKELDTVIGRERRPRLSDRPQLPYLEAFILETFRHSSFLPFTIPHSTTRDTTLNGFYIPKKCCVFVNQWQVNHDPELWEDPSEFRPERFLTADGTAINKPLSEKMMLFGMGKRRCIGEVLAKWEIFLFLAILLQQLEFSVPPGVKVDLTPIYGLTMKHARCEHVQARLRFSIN

[8] = Drug concentration in po dosed C57BL/6N mouse brain measured upto 24 hrs by LC-MS analysis; type: ADME, organism-based; details: in vivo, dose 1-10 mg/kg
How it was run: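 Female C57BL/6N mice, 7–8 weeks, 3 per group; single oral gavage at 1, 3 and 10 mg/kg in 0.5% aqueous methylcellulose (10 mL/kg). Brains taken at 0.5–24 h (from 0.25 h at 10 mg/kg) and homogenized in about 4-fold saline. Homogenate mixed with acetonitrile plus internal standard, centrifuged, and quantified by LC-MS/MS in MRM mode (m/z 374.20→183.10).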

Mus musculus [9] = assay: In vivo inhibition of […] CH24H in C57BL/6N mouse brain assessed as reduction in 24HC level at 10 mg/kg, po measured after 24 hrs relative to control; type: functional; how it was run: as §2
[10] = Inhibition of cortisol synthesis in human NCI-H295R cells at 10 uM by Enzyme immunoassay relative to control; type: functional; how it was run: as §3

CYP3A4, sequence (P08684 whole entry): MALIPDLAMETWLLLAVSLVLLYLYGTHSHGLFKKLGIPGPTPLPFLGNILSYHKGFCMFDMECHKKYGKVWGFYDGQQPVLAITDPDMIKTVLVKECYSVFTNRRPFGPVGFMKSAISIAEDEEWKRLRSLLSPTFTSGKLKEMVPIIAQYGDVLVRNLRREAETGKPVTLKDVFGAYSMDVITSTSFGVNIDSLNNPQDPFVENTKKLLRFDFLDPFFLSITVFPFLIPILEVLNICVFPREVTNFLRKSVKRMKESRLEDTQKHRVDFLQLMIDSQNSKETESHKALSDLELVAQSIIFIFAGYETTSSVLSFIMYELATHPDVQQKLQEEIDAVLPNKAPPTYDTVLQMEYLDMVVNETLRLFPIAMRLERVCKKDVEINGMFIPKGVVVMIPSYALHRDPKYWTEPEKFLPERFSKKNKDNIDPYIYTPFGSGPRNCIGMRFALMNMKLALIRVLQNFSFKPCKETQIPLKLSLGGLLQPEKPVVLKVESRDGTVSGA

Cc1cccc(C(=O)N2CCC(O)(Cc3ccccc3)CC2)c1-c1ccncc1
inhibition at 1 h, 10 µM (CYP3A4): 77% | IC50 [1]: 130 nM

Cc1ccc(-c2ccncc2)c(C(=O)N2CCC(Cc3ccccc3)C(O)C2)c1 (racemic)
IC50 [1]: 16 nM

Cc1ccc(-c2ccnc(C)c2)c(C(=O)N2CCC(O)(Cc3ccccc3)CC2)c1
inhibition at 1 h, 10 µM (CYP3A4): 60% | IC50 [1]: > 10000 nM

Cc1ccc(-c2ccncc2)c(C(=O)N2CCC(O)(c3ccccc3)CC2)c1
IC50 [1]: 1200 nM

O=C(c1ccccc1-c1ccncc1)N1CCC(O)(Cc2ccccn2)CC1
inhibition at 1 h, 10 µM (CYP3A4): 18% | IC50 [1]: 21 nM | microsomal CLint at 1 µM [2]: 22 µL/min/mg

Cc1ccc(-c2ccncc2)c(C(=O)N2CCC(O)(Cc3ccccc3)CC2)c1
inhibition at 1 h, 10 µM (CYP3A4): 67% | IC50 [1]: 2.7 nM

Cc1ccc(-c2ccncc2F)c(C(=O)N2CCC(O)(Cc3ccccc3)CC2)c1
inhibition at 1 h, 10 µM (CYP3A4): 77% | IC50 [1]: 17 nM

Cc1ccc(C(=O)N2CCC(O)(Cc3ccccc3)CC2)c(-c2ccncc2)c1
inhibition at 1 h, 10 µM (CYP3A4): 65% | IC50 [1]: 4.4 nM

O=C(c1cccnc1-c1ccncn1)N1CCC(O)(Cc2ccccc2)CC1
inhibition at 1 h, 10 µM (CYP3A4): 13% | IC50 [1]: 19 nM | microsomal CLint at 1 µM [2]: 17 µL/min/mg

O=C(c1cccnc1-c1ccncc1)N1CCC(O)(Cc2ccccc2)CC1 [SOTICLESTAT]
IC50 (Cytochrome P450 2D6): > 100000 nM | IC50 (Cytochrome P450 2C8): 62000 nM | inhibition in vivo at 3 mg/kg (Mus musculus [3]): 25% | IC50 (Cytochrome P450 2C9): 19000 nM | inhibition (Mus musculus [4]): Dose-Dependent Effect | inhibition at 1 h, 10 µM (CYP3A4): 28% | inhibition at 10 µM [5]: -3.8% | IC50 (Cytochrome P450 2C19): 14000 nM | inhibition at 10 µM [6]: -0.4% | inhibition at 10 µM [7]: -6% | IC50 (Cytochrome P450 1A2): > 100000 nM | Drug uptake [8]: Dose-Dependent Effect | inhibition in vivo at 10 mg/kg (Mus musculus [9]): 33% | inhibition at 10 µM [10]: 0.2% | IC50 [1]: 7.4 nM | microsomal CLint at 1 µM [2]: 22 µL/min/mg

Cc1ccc(-c2ccncc2)c(C(=O)N2CCC(Cc3ccccc3)CC2)c1
IC50 [1]: 110 nM

COc1ccc(-c2ccncc2)c(C(=O)N2CCC(O)(Cc3ccccc3)CC2)c1
inhibition at 1 h, 10 µM (CYP3A4): 67% | IC50 [1]: 4.7 nM

COC1(Cc2ccccc2)CCN(C(=O)c2cc(C)ccc2-c2ccncc2)CC1
IC50 [1]: 74 nM

Cc1ccc(-c2ccncc2C)c(C(=O)N2CCC(O)(Cc3ccccc3)CC2)c1
inhibition at 1 h, 10 µM (CYP3A4): 91% | IC50 [1]: 4.9 nM

O=C(c1cc(Cl)ccc1-c1ccncc1)N1CCC(O)(Cc2ccccc2)CC1
inhibition at 1 h, 10 µM (CYP3A4): 75% | IC50 [1]: 2.4 nM

Cc1ccc(-c2ccncc2)c(C(=O)N2CCC(O)CC2)c1
IC50 [1]: 7700 nM

Cc1cccc(-c2ccncc2)c1C(=O)N1CCC(O)(Cc2ccccc2)CC1
inhibition at 1 h, 10 µM (CYP3A4): 71% | IC50 [1]: 7.8 nM

Cc1ccc(-c2ccncc2)c(C(=O)N2CCN(Cc3ccccc3)C(=O)C2)c1
IC50 [1]: 89 nM

Cc1ccc(-c2ccncc2)c(C(=O)N2CCN(C(=O)c3ccccc3)CC2)c1
IC50 [1]: > 10000 nM

O=C(c1ccccc1-c1ccncn1)N1CCC(O)(Cc2ccccn2)CC1
inhibition at 1 h, 10 µM (CYP3A4): 8.8% | IC50 [1]: 36 nM | microsomal CLint at 1 µM [2]: 9 µL/min/mg

COC(=O)c1cc(C)ccc1-c1ccncc1
IC50 [1]: 1900 nM

Cc1ccccc1C1=NN(C(=O)c2ccncc2)C(C)(C)C1
IC50 [1]: 60 nM

O=C(c1ccccc1-c1ccncc1)N1CCC(O)(Cc2ccccc2)CC1
inhibition at 1 h, 10 µM (CYP3A4): 45% | IC50 [1]: 7.9 nM | microsomal CLint at 1 µM [2]: 120 µL/min/mg

CCC1(O)CCN(C(=O)c2cc(C)ccc2-c2ccncc2)CC1
IC50 [1]: 540 nM

O=C(c1ccccc1-c1ccncn1)N1CCC(O)(Cc2ccccc2)CC1
inhibition at 1 h, 10 µM (CYP3A4): 17% | IC50 [1]: 4.3 nM | microsomal CLint at 1 µM [2]: 70 µL/min/mg

O=C(c1cc(F)ccc1-c1ccncc1)N1CCC(O)(Cc2ccccc2)CC1
inhibition at 1 h, 10 µM (CYP3A4): 55% | IC50 [1]: 6.1 nM

Cc1ccc(-c2ccncc2)c(C(=O)N2CCN(Cc3ccccc3)CC2)c1
IC50 [1]: 93 nM

C[C@@H](c1ncncc1F)[C@](O)(Cn1cncn1)c1ccc(F)cc1F [VORICONAZOLE]
IC50 [1]: > 10000 nM

O=C(c1ccncc1)N1N=C(c2ccccc2)CC1(O)C(F)(F)F (stereo unspecified)
IC50 [1]: 350 nM

O=C(c1cccnc1-c1ccncc1)N1CCC(O)(Cc2ccccn2)CC1
inhibition at 1 h, 10 µM (CYP3A4): 5.3% | IC50 [1]: 100 nM
